Results on 12 molecules are retold here after ChEMBL document CHEMBL1134286, “Novel erythromycin derivatives with aryl groups tethered to the C-6 position are potent protein synthesis inhibitors and active against multidrug-resistant respiratory pathogens” (J Med Chem, 2001).

Common to all, as to type: functional
The test system of experiment [1] is Staphylococcus aureus. Put plainly: Minimum inhibitory concentration against Staphylococcus aureus A 5177 MLSB-i. The essentials: (§1)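 MICs were determined by agar dilution following National Committee for Clinical Laboratory Standards recommendations. Values are in µg/mL.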
The subject of experiment [2] is Staphylococcus aureus. Put plainly: Minimum inhibitory concentration against Staphylococcus aureus A 5278 MLSB-c. The essentials:
as §1

Experiment [3] can be described thus: Minimum inhibitory concentration against Streptococcus pyogenes PIU2548 efflux. The essentials:
as §1

Experiment [4] relates to Streptococcus pneumoniae. Put plainly: Minimum inhibitory concentration against Streptococcus pneumoniae 5649 efflux. The essentials: as §1
A short description of experiment [5]: Minimum inhibitory concentration against Streptococcus pneumoniae 5737 MLSB. In a few lines:
as §1

Experiment [6] concerns Streptococcus pneumoniae. Put plainly: Minimum inhibitory concentration against Streptococcus pneumoniae ATCC 6303 Ery-S. In a few lines: as §1
Experiment [7] is described as follows: Minimum inhibitory concentration against Streptococcus pyogenes 930MLSB. The essentials: as §1
Experiment [8] has as its system Staphylococcus aureus. Put plainly: Minimum inhibitory concentration against Staphylococcus aureus ATCC 6538PEry-S. The note with it: ATCC 6538P. In a few lines: as §1
Experiment [9] is described as follows: Minimum inhibitory concentration against Streptococcus pyogenes EES 61 Ery-S. The essentials: as §1
The nature of experiment [10]: Minimum inhibitory concentration against Haemophilus influenzae DILL Amp-R. The essentials:
as §1

Values after ≈ are worked out from the molar mass of the structure shown.

In the case of `CC[C@H]1OC(=O)[C@H](C)C(=O)[C@H](C)[C@@H](O[C@@H]2O[C@H](C)C[C@H](N(C)C)[C@H]2O)[C@](C)(OCCNCc2ccnc3ccccc23)C[C@@H](C)C(=O)[C@H](C)[C@@H](O)[C@]1(C)O`, the MIC in the experiment on Staphylococcus aureus [1] is 3.1 µg/mL (≈ 4.09 µM); against Staphylococcus aureus [2], greater than 100 µg/mL; in experiment [3] it was 4 µg/mL (≈ 5.28 µM); against Streptococcus pneumoniae [4], 0.5 µg/mL (≈ 0.66 µM); in experiment [5], greater than 128 µg/mL; against Streptococcus pneumoniae [6], 0.25 µg/mL (≈ 0.33 µM). For the same molecule, the MIC in experiment [7] is greater than 128 µg/mL; against Staphylococcus aureus [8], 3.1 µg/mL (≈ 4.09 µM); in experiment [9], 0.25 µg/mL (≈ 0.33 µM); in experiment [10], 32 µg/mL (≈ 42.2 µM).
For `CC[C@H]1OC(=O)[C@H](C)C(=O)[C@H](C)[C@@H](O[C@@H]2O[C@H](C)C[C@H](N(C)C)[C@H]2O)[C@](C)(OC/C=C/c2cccc3cccnc23)C[C@@H](C)C(=O)[C@H](C)[C@H]2NC(=O)O[C@@]21C`, the MIC is 0.1 µg/mL (≈ 0.131 µM) in the experiment on Staphylococcus aureus [1]; greater than 100 µg/mL against Staphylococcus aureus [2]; 0.5 µg/mL (≈ 0.653 µM) in experiment [3]; 0.5 µg/mL (≈ 0.653 µM) in the experiment on Streptococcus pneumoniae [4]; greater than 32 µg/mL in [5]; 0.03 µg/mL (≈ 0.0392 µM) with Streptococcus pneumoniae [6]. Moreover, the MIC in experiment [7] is greater than 32 µg/mL; in the experiment with Staphylococcus aureus [8] it was 0.2 µg/mL (≈ 0.261 µM); in experiment [9], 0.03 µg/mL (≈ 0.0392 µM); in experiment [10] it was 8 µg/mL (≈ 10.4 µM).
Turning to `CC[C@H]1OC(=O)[C@H](C)C(=O)[C@H](C)[C@@H](O[C@@H]2O[C@H](C)C[C@H](N(C)C)[C@H]2O)[C@](C)(OCCNCCCc2ccccc2)C[C@@H](C)C(=O)[C@H](C)[C@H]2NC(=O)O[C@@]21C`, the MIC against Staphylococcus aureus [1] is 0.2 µg/mL (≈ 0.263 µM); with Staphylococcus aureus [2], greater than 100 µg/mL; in [3] it was 2 µg/mL (≈ 2.63 µM); against Streptococcus pneumoniae [4], 0.5 µg/mL (≈ 0.658 µM); in experiment [5], 16 µg/mL (≈ 21.1 µM); with Streptococcus pneumoniae [6], 0.03 µg/mL (≈ 0.0395 µM). In addition, the MIC is 64 µg/mL (≈ 84.2 µM) in [7], 0.2 µg/mL (≈ 0.263 µM) against Staphylococcus aureus [8], 0.03 µg/mL (≈ 0.0395 µM) in experiment [9] and 4 µg/mL (≈ 5.26 µM) in experiment [10].
As to `CC[C@H]1OC(=O)[C@H](C)C(=O)[C@H](C)[C@@H](O[C@@H]2O[C@H](C)C[C@H](N(C)C)[C@H]2O)[C@](C)(OC/C=C/c2cnc3ncccc3c2)C[C@@H](C)C(=O)[C@H](C)[C@H]2NC(=O)O[C@@]21C`, the MIC is 0.05 µg/mL (≈ 0.0652 µM) against Staphylococcus aureus [1]; greater than 100 µg/mL with Staphylococcus aureus [2]; 2 µg/mL (≈ 2.61 µM) in experiment [3]; 2 µg/mL (≈ 2.61 µM) against Streptococcus pneumoniae [4]; 0.5 µg/mL (≈ 0.652 µM) in [5]; 0.03 µg/mL (≈ 0.0391 µM) with Streptococcus pneumoniae [6]. Moreover, the MIC in experiment [7] amounted to 0.5 µg/mL (≈ 0.652 µM); against Staphylococcus aureus [8], 0.05 µg/mL (≈ 0.0652 µM); in [9] it was 0.03 µg/mL (≈ 0.0391 µM); in [10], 2 µg/mL (≈ 2.61 µM).
On to `CC[C@H]1OC(=O)[C@H](C)C(=O)[C@H](C)[C@@H](O[C@@H]2O[C@H](C)C[C@H](N(C)C)[C@H]2O)[C@](C)(OC/C=C/c2cccc3ncccc23)C[C@@H](C)C(=O)[C@H](C)[C@H]2NC(=O)O[C@@]21C`, for which the MIC against Staphylococcus aureus [1] was 0.1 µg/mL (≈ 0.131 µM); in the experiment with Staphylococcus aureus [2], greater than 100 µg/mL; in [3], 0.25 µg/mL (≈ 0.326 µM); with Streptococcus pneumoniae [4], 0.25 µg/mL (≈ 0.326 µM); in [5], 2 µg/mL (≈ 2.61 µM); in the experiment on Streptococcus pneumoniae [6], 0.03 µg/mL (≈ 0.0392 µM). Besides, the MIC in [7] was greater than 128 µg/mL; in the experiment on Staphylococcus aureus [8] it was 0.1 µg/mL (≈ 0.131 µM); in [9] it was 0.03 µg/mL (≈ 0.0392 µM); in experiment [10] it was 8 µg/mL (≈ 10.4 µM).
`CC[C@H]1OC(=O)[C@H](C)C(=O)[C@H](C)[C@@H](O[C@@H]2O[C@H](C)C[C@H](N(C)C)[C@H]2O)[C@](C)(OC/C=C/c2cncc3ccccc23)C[C@@H](C)C(=O)[C@H](C)[C@H]2NC(=O)O[C@@]21C`: the MIC is 0.1 µg/mL (≈ 0.131 µM) in the experiment on Staphylococcus aureus [1]; greater than 100 µg/mL against Staphylococcus aureus [2]; 0.125 µg/mL (≈ 0.163 µM) in experiment [3]; 0.25 µg/mL (≈ 0.326 µM) in the experiment on Streptococcus pneumoniae [4]; 64 µg/mL (≈ 83.6 µM) in experiment [5]; 0.004 µg/mL (≈ 0.00522 µM) against Streptococcus pneumoniae [6]. The MIC in experiment [7] came to 8 µg/mL (≈ 10.4 µM); in the experiment with Staphylococcus aureus [8], 0.1 µg/mL (≈ 0.131 µM); in experiment [9] it was 0.004 µg/mL (≈ 0.00522 µM); in experiment [10], 2 µg/mL (≈ 2.61 µM).
Regarding `CC[C@H]1OC(=O)[C@H](C)C(=O)[C@H](C)[C@@H](O[C@@H]2O[C@H](C)C[C@H](N(C)C)[C@H]2O)[C@](C)(OC/C=C/c2cnc3nccnc3c2)C[C@@H](C)C(=O)[C@H](C)[C@H]2NC(=O)O[C@@]21C`, the MIC in the experiment on Staphylococcus aureus [1] is 0.2 µg/mL (≈ 0.26 µM); against Staphylococcus aureus [2], greater than 100 µg/mL; in experiment [3] it was 2 µg/mL (≈ 2.6 µM); against Streptococcus pneumoniae [4] it was 2 µg/mL (≈ 2.6 µM); in experiment [5], 1 µg/mL (≈ 1.3 µM); in the experiment with Streptococcus pneumoniae [6] it was 0.015 µg/mL (≈ 0.0195 µM). Besides, the MIC in experiment [7] amounted to 4 µg/mL (≈ 5.21 µM); in the experiment with Staphylococcus aureus [8], 0.2 µg/mL (≈ 0.26 µM); in [9] it was 0.015 µg/mL (≈ 0.0195 µM); in [10], 4 µg/mL (≈ 5.21 µM).
Consider `CC[C@H]1OC(=O)[C@H](C)C(=O)[C@H](C)[C@@H](O[C@@H]2O[C@H](C)C[C@H](N(C)C)[C@H]2O)[C@](C)(OC/C=C/c2cnc3sccc3c2)C[C@@H](C)C(=O)[C@H](C)[C@H]2NC(=O)O[C@@]21C`, for which the MIC in the experiment with Staphylococcus aureus [1] was 0.05 µg/mL (≈ 0.0648 µM); with Staphylococcus aureus [2] it was greater than 100 µg/mL; in [3], 0.25 µg/mL (≈ 0.324 µM); against Streptococcus pneumoniae [4], 0.25 µg/mL (≈ 0.324 µM); in experiment [5] it was 0.5 µg/mL (≈ 0.648 µM); against Streptococcus pneumoniae [6] it was 0.004 µg/mL (≈ 0.00518 µM). For the same molecule, the MIC in experiment [7] came out at 4 µg/mL (≈ 5.18 µM); with Staphylococcus aureus [8], 0.05 µg/mL (≈ 0.0648 µM); in experiment [9], 0.008 µg/mL (≈ 0.0104 µM); in [10], 2 µg/mL (≈ 2.59 µM).
In the case of `CC[C@H]1OC(=O)[C@H](C)C(=O)[C@H](C)[C@@H](O[C@@H]2O[C@H](C)C[C@H](N(C)C)[C@H]2O)[C@](C)(OC/C=C/c2cnc3ccccc3c2)C[C@@H](C)C(=O)[C@H](C)[C@H]2N(CCN(C)C)C(=O)O[C@]12C`, the MIC with Staphylococcus aureus [1] was 0.2 µg/mL (≈ 0.239 µM); with Staphylococcus aureus [2], greater than 100 µg/mL; in experiment [3], 2 µg/mL (≈ 2.39 µM); against Streptococcus pneumoniae [4], 2 µg/mL (≈ 2.39 µM); in experiment [5], 4 µg/mL (≈ 4.78 µM); against Streptococcus pneumoniae [6], 0.125 µg/mL (≈ 0.149 µM). Also, the MIC in experiment [7] worked out at 32 µg/mL (≈ 38.2 µM); in the experiment with Staphylococcus aureus [8], 0.39 µg/mL (≈ 0.466 µM); in experiment [9], 0.03 µg/mL (≈ 0.0358 µM); in experiment [10], 8 µg/mL (≈ 9.56 µM).
Take `CC[C@H]1OC(=O)[C@H](C)C(=O)[C@H](C)[C@@H](O[C@@H]2O[C@H](C)C[C@H](N(C)C)[C@H]2O)[C@](C)(OC/C=C/c2cccnc2)C[C@@H](C)C(=O)[C@H](C)[C@H]2NC(=O)O[C@@]21C`: the MIC against Staphylococcus aureus [1] is 0.1 µg/mL (≈ 0.14 µM); against Staphylococcus aureus [2], greater than 100 µg/mL; in [3] it was 0.5 µg/mL (≈ 0.698 µM); in the experiment with Streptococcus pneumoniae [4], 0.5 µg/mL (≈ 0.698 µM); in [5], greater than 128 µg/mL; against Streptococcus pneumoniae [6], 0.03 µg/mL (≈ 0.0419 µM). For the same molecule, the MIC in [7] was greater than 128 µg/mL; against Staphylococcus aureus [8], 0.1 µg/mL (≈ 0.14 µM); in [9], 0.03 µg/mL (≈ 0.0419 µM); in experiment [10], 8 µg/mL (≈ 11.2 µM).
For `CC[C@H]1OC(=O)[C@H](C)C(=O)[C@H](C)[C@@H](O[C@@H]2O[C@H](C)C[C@H](N(C)C)[C@H]2O)[C@](C)(OC/C=C/c2ccc3ncccc3c2)C[C@@H](C)C(=O)[C@H](C)[C@H]2NC(=O)O[C@@]21C`, the MIC in the experiment with Staphylococcus aureus [1] is 0.05 µg/mL (≈ 0.0653 µM); in the experiment with Staphylococcus aureus [2] it was greater than 100 µg/mL; in experiment [3] it was 0.25 µg/mL (≈ 0.326 µM); in the experiment on Streptococcus pneumoniae [4] it was 0.25 µg/mL (≈ 0.326 µM); in experiment [5], 1 µg/mL (≈ 1.31 µM); in the experiment on Streptococcus pneumoniae [6], 0.004 µg/mL (≈ 0.00522 µM). In addition, the MIC is 1 µg/mL (≈ 1.31 µM) in experiment [7], 0.05 µg/mL (≈ 0.0653 µM) against Staphylococcus aureus [8], 0.004 µg/mL (≈ 0.00522 µM) in experiment [9] and 1 µg/mL (≈ 1.31 µM) in [10].
Turning to `CC[C@H]1OC(=O)[C@H](C)C(=O)[C@H](C)[C@@H](O[C@@H]2O[C@H](C)C[C@H](N(C)C)[C@H]2O)[C@](C)(OC/C=C/c2cccc3cnccc23)C[C@@H](C)C(=O)[C@H](C)[C@H]2NC(=O)O[C@@]21C`, the MIC is 0.1 µg/mL (≈ 0.131 µM) with Staphylococcus aureus [1]; greater than 100 µg/mL in the experiment on Staphylococcus aureus [2]; 0.25 µg/mL (≈ 0.326 µM) in experiment [3]; 0.25 µg/mL (≈ 0.326 µM) with Streptococcus pneumoniae [4]; 8 µg/mL (≈ 10.4 µM) in experiment [5]; 0.008 µg/mL (≈ 0.0104 µM) in the experiment on Streptococcus pneumoniae [6]. Besides, the MIC was 32 µg/mL (≈ 41.8 µM) in experiment [7], 0.1 µg/mL (≈ 0.131 µM) in the experiment on Staphylococcus aureus [8], 0.008 µg/mL (≈ 0.0104 µM) in [9] and 4 µg/mL (≈ 5.22 µM) in experiment [10].
